The full list was thinned out, with hits kept by preference.
Hep lipid drop – hepatic lipid droplet formation modulation | AML12 mouse hepatocytes, oleate lipid droplets, BODIPY imaging | inhibition, % at 6.5 µM | 240,000 tested, 0.4% active | AID 1656;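 active = lipid droplet intensity inhibited by at least 50%, with more than 500 cells counted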
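Assay system: AML12 mouse liver cells | Compound dosing: One dose, 6.5 µM compound | Read-out basis: Droplet intensity reduction, % inhibition | Measured by: Fluorescence imaging, 20x objective, two fields per well | Schedule: Overnight treatment with compound plus oleate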
MPTP inh – permeability transition pore inhibition. 360,000 tested, 1.4% active. AID 602449. inhibition, % at 10 µM. isolated mouse mitochondria, Ca2+ swelling absorbance, 30 min;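 active = inhibition of 50% or more, scaled per plate between neutral and stimulator controls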
Lmaj promast – reduces viability of Leishmania major promastigotes. inhibition, % at 10 µM. resazurin fluorescence viability. 200,000 tested, 9% active; in the data active = inhibition above about 50%;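 note: promastigotes grown with compound for 44 hours at 28 °C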
T cruzi inh – blocks replication of Trypanosoma cruzi | inhibition, % (no concentration beside the values) | 300,000 tested, 1.4% active | AID 1885 | T. cruzi beta-gal in NIH3T3, luminescence, 90 h;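 active = mean inhibition across valid replicates above about 55%, limit read from the data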;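 note: signal also drops with host cell toxicity which is not excluded here; higher percent means less beta-gal luminescence so fewer parasites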
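compound dosing = single 50 nL compound addition per well in DMSO | material = NIH/3T3 host cells with β-galactosidase reporter T. cruzi | input = 5,000 host fibroblasts per well | timing = ≥90 h infection period, 3 h prior cell attachment | read-out basis = percent inhibition of parasite-derived β-gal signal | detection = GalScreen β-gal luminescence, detergent lysis, 60 min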
Redox H2O2 prof – compounds producing H2O2 with reducing agent – biochemical, NIH compound library profiling, artefact control for MLSCN library redox annotation, primary screen. DTT-dependent redox cycling H2O2, phenol red/HRP absorbance; 100% = 100 µM peroxide control, 0% = buffer. activation, % at 10 µM. 200,000 tested, 0.03% active;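 active = activation of at least 50% relative to the plate's high and low controls in the primary single-dose screen; inactive = activation below 50%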;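 note: compound incubated with DTT at 0.8 mM final as the reducing agent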
Numbers stand for hits; 0 = inactive; ? = inconclusive; - = no result shown.

SMILES	Hep lipid drop	MPTP inh	Lmaj promast	T cruzi inh	Redox H2O2 prof
COc1cc(C)c(Br)cc1S(=O)(=O)NCCCN1CCOCC1	0	0	75.1	0	0
CC(C)[C@H](Nc1nc(-c2ccccc2)nc2c1oc1ccccc12)C(=O)O	-	0	0	0	0
CS(=O)(=O)NCCSCc1c(Cl)cccc1Cl	0	0	0	74.9	0
CCN(CC)c1ccc(C(=O)NNC(=O)CNC(=O)c2cccs2)cc1	-	0	-	-	-
CC(C)c1ccc(S(=O)(=O)/N=C2/C=CC(=O)c3ccccc32)cc1	0	-	74.1	-	0
O=C1/C(=C/C=C/c2ccccc2)Oc2c1ccc(O)c2CN1CCN(CCO)CC1	0	0	-	0	-
CCOc1ccc(Nc2ccc(N3C(=O)CCC3=O)cc2[N+](=O)[O-])cc1	0	0	0	?	0
Cc1ccc2nc(Cl)c(CN(C(=O)c3cnccn3)C3CCCCC3)cc2c1	-	0	53	0	0
CCC(=O)Nc1ccc(N/C(N)=N/c2nc(C)cc(C)n2)cc1	0	0	-	0	-
COC(=O)c1c(NC(=O)/C=C/c2ccco2)sc2c1CCC2	0	0	0	0	0
CC(C)(C)c1ccc(-c2noc(-c3ccc4c(c3)CCO4)n2)cc1	0	0	-	0	-
Cc1ccc(C(=O)COC(=O)c2cccc(NC(=O)c3ccc([N+](=O)[O-])cc3[N+](=O)[O-])c2)cc1	-	0	92	71	0
N=c1c2c(-c3ccccc3)c(-c3ccccc3)n(Cc3ccco3)c2ncn1CCCO	0	0	-	64.7	-
COc1cc(CCC(=O)Nc2ccc(Cl)c(C(F)(F)F)c2)cc(OC)c1OC	0	0	0	0	0
Cc1ccc(OCCN2CCCCCC2)c(C)c1	0	0	96	0	0
Cc1ccccc1Nc1nc(N)nc(COC(=O)CCS(=O)(=O)c2ccc(Cl)cc2)n1	-	0	-	-	-
COCCCNC(=O)c1ccc(N2CCCC2)c(NS(=O)(=O)c2ccc(C)cc2)c1	-	0	0	0	0
Cc1ccc(CN2C(=O)c3ccccc3NC2c2ccccn2)cc1 (centres undefined)	0	0	63	0	0
CCOc1ccc(C(=O)N/N=C/c2cccc3cccnc23)cc1	-	0	98	0	0
O=C(Oc1c(CN2CCOCC2)cc(Cl)c2cccnc12)c1ccccc1Cl	0	0	100	0	0
CC1CN(CCCCSc2ccccc2)CC(C)O1 (centres undefined)	0	0	-	0	-
COc1cccc(/C=N/Nc2nc3ccccc3n3cnnc23)c1O	0	0	75.7	0	0
Cc1nc2c(N)nn(C)c2nc1C	-	0	-	-	-
COc1ccc(NC(=S)N(CCc2c(C)[nH]c3ccc(C)cc23)Cc2cccnc2)cc1	0	0	100	0	0
Cc1cccc(NC(=O)c2nc[nH]c2C(=O)Nc2ccccc2[N+](=O)[O-])c1	0	0	57	0	0
SMILES	Hep lipid drop	MPTP inh	Lmaj promast	T cruzi inh	Redox H2O2 prof
CCOc1ccc(CCNC(=O)c2cc(-c3ccccc3)c(N3CCOCC3)s2)cc1	-	0	-	58	-
O=C(Nc1ccncc1)Nc1cc(Cl)ccc1Cl	0	0	-	57.2	-
CN1CCN(c2nc(-c3ccncc3)nc3ccccc23)CC1	0	0	100	0	0
CCC(=O)c1ccccc1OCCN1CCN(CC)CC1	0	0	0	0	0
N#C/C(=C\c1c(N2CCC(C(N)=O)CC2)nc2ccccn2c1=O)S(=O)(=O)c1ccc(Cl)cc1	0	0	-	0	-
CSc1nsc(SCC(=O)Nc2nc3ccccc3s2)n1	0	0	63	0	0
CCOC(=O)c1[nH]c(C=O)c(C(=O)OCC)c1C	0	0	88	0	0
OCCCNc1ncnc2scc(-c3ccc(Cl)cc3)c12	0	0	-	0	-
CC1=C(C(=O)N2CCCCCC2)CC(CC(=O)NC2CCCC2)C(=O)N1Cc1ccc(C(C)(C)C)cc1 (centres undefined)	-	0	-	-	-
CC(=O)c1nnn(-c2nc(N)nc(N(c3ccccc3)c3ccccc3)n2)c1C	-	0	91.7	0	0
Cc1ccc(CN2CCN(Cc3ccc(O)cc3)CC2CCO)o1 (centres undefined)	0	0	0	0	0

High-throughput results deposited in PubChem by several laboratories.
